This is one part of a sample in which hits are shown more often than they occur.
Lmaj promast = Leishmania major promastigote growth inhibition; Leishmania major promastigotes, resazurin fluorescence viability; AID 1063; inhibition, % at 10 µM; actives 9% (n = 200,000); in the data active means inhibition above about 50%;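 further: promastigotes grown with compound for 44 hours at 28 °C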
DTT redox prof = compounds producing H2O2 with reducing agent – biochemical, NIH compound library profiling, artefact control for MLSCN library redox annotation, primary screen; AID 878; activation, % at 10 µM; DTT-dependent redox cycling H2O2, phenol red/HRP absorbance; 100% = 100 µM peroxide control, 0% = buffer; actives 0.03% (n = 200,000);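 active means activation of at least 50% relative to the plate's high and low controls in the primary single-dose screen; inactive means activation below 50%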;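 further: compound incubated with DTT at 0.8 mM final as the reducing agent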
T cruzi repl = blocks replication of Trypanosoma cruzi. AID 1885. T. cruzi beta-gal in NIH3T3, luminescence, 90 h. inhibition, % (test concentration not listed). actives 1.4% (n = 300,000);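 active means mean inhibition across valid replicates above about 55%, limit read from the data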;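 further: signal also drops with host cell toxicity which is not excluded here; 0% = plate median of DMSO wells and 100% = zero luminescence signal; higher percent means less beta-gal luminescence so fewer parasites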
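System: NIH/3T3 fibroblasts plus reporter T. cruzi. Medium: DMEM plus 2% FBS. Probe or stimulus: 5000 reporter trypomastigotes per well. Compound: single 50 nL compound addition per well in DMSO. Incubation: co-culture of at least 90 h after 3 h attachment. Detection: GalScreen β-gal luminescence, detergent lysis, 60 min. Evaluation: parasite load inhibition, %.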
MPTP inh = inhibitors of mitochondrial permeability transition pore; isolated mouse mitochondria, Ca2+ swelling absorbance, 30 min; actives 1.4% (n = 360,000); inhibition, % at 10 µM;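 active means inhibition of 50% or more, scaled per plate between neutral and stimulator controls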;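 further: 0% = DMSO wells given calcium and 100% = 1 mM EGTA wells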
Hep lipid drop = modulators of hepatic lipid droplet formation; inhibition, % at 6.5 µM; AML12 mouse hepatocytes, oleate lipid droplets, BODIPY imaging; AID 1656; actives 0.4% (n = 240,000);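 active means lipid droplet intensity inhibited by at least 50%, with more than 500 cells counted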
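Material – mouse AML12 hepatocyte cell line, fixed after treatment · Compound dosing – one dose, 6.5 µM compound · Times – compound with oleate, overnight · Measured by – Image-based BODIPY and DAPI two-channel analysis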
The depositor's hits bear a star; / = not tested or not shown.

SMILES	Lmaj promast	DTT redox prof	T cruzi repl	MPTP inh	Hep lipid drop
COc1ccc(OC)c(NC(=O)CN(c2ccc(C(C)C)cc2)S(=O)(=O)c2c(C)noc2C)c1	51.7*	0.1	24.1	0.4	/
CCOC(=O)c1ccc(-c2ccc3oc(-c4ccsc4)cc(=O)c3c2)cc1F	/	/	/	-1.7	/
COC(=O)c1ccc(CSc2nc3c(c(=O)n2-c2ccccc2)SCC3)o1	87.4*	0.1	17.3	0.0	-10.6
Cc1cc(C)c2c(N)c(C(=O)Nc3ccc(C)c(C)c3)sc2n1	/	/	17.2	8.9	7.6
CCCC(=O)NC(c1ccc(C)cc1)c1ccc2cccnc2c1O (configuration not stated)	/	/	72.2*	1.2	-37.8
C/C(=N\O)c1cc(Cl)cc(Cl)c1O	/	/	/	11.8	25.8
C(#Cc1ccccc1)CN1CCCCC1	-4.2	0.5	-5.1	0.1	11.4
O=C(NCc1ccccc1)C(Cc1ccccc1)NS(=O)(=O)c1cccc2nsnc12 (configuration not stated)	93.3*	0.2	-7.3	-0.5	-22.4
O=C(Nc1ccc(F)cc1)Nc1ccc([N+](=O)[O-])cn1	0.3	-0.6	-0.9	5.1	10.8
Cc1cc(C)c(C)c(C(=O)CSc2nnc(-c3ccc4[nH]c(C)c(C)c4c3)o2)c1C	42.2	-0.5	54.5*	1.8	-1.5
CN(C)CCCn1c(SCC(=O)Nc2nc(-c3cccc(Br)c3)cs2)nc2ccccc2c1=O	/	/	68.3*	-0.3	3.5
N#Cc1ccsc1NC(=O)C1CCN(C(=O)c2ccc(Cl)cc2)CC1	/	/	-6.9	1.9	/
COc1ccc(NCC(=O)Nc2ccc(Cl)cc2C)c(OC)c1	99.0*	0.2	52.1	1.0	-10.6
CC(=O)NC1C(OCc2ccccc2)OC2COC(c3ccccc3)OC2C1OCC(=O)O (configuration not stated)	-7.0	0.0	-2.0	0.1	-32.2
Cn1c(=S)[nH]c(=O)c2ncc(=O)[nH]c21	-4.6	0.3	1.1	-0.2	-1.7
CCN(CC)CCNCC(O)(c1ccc(Cl)cc1)c1ccc(Cl)cc1	71.6*	8.6	-7.0	6.1	-4.4
Cc1ccccc1C(=O)Oc1cccc(Nc2ncnc3ccccc23)c1	56.5*	-3.7	-7.6	-1.7	/
COc1ccc(-c2cn(CCO)c(-c3ccc(Cl)nc3)n2)cc1	/	/	/	-0.7	/
CCOC(=O)C1CCN(CCC(=O)Nc2ccc(F)cc2)CC1	70.1*	-0.6	-9.6	-0.8	-5.7
Cc1cccc(N/C(N)=N/c2nc3c(c(=O)[nH]2)CCCC3)c1	13.1	2.4	-4.6	3.0	15.6
O=C(c1cc([N+](=O)[O-])cc([N+](=O)[O-])c1)N1CCCc2ccccc21	78.5*	0.9	73.2*	-1.4	0.6
O=C(Nc1cccc(-c2nc3ncccc3o2)c1)c1ccccc1	99.7*	-0.1	60.5*	-0.7	-30.9
CN(CC(=O)Nc1ccccc1Br)C(=O)Cn1[nH]c(=O)c2ccccc2c1=O	/	/	/	-1.5	/
CC1CCN(Cc2c(C(=O)N/N=C/c3cc(Br)ccc3O)nnn2-c2nonc2N)CC1	/	/	59.2*	-0.8	-153.0
CCN(CC)S(=O)(=O)c1ccc(C2=NOC3(C2)N(C)c2ccccc2C3(C)C)cc1 (configuration not stated)	83.5*	1.1	28.2	9.5	-34.7
SMILES	Lmaj promast	DTT redox prof	T cruzi repl	MPTP inh	Hep lipid drop
CC(C)c1onc(C(=O)NC2CCCCC2)c1[N+](=O)[O-]	-0.7	0.5	-26.0	0.6	3.7
CC1(C)SC(=S)N(/N=C/c2ccccc2O)C1N(O)C(=O)Nc1ccccc1 (configuration not stated)	/	/	-6.0	49.8	-0.3
O/N=C/c1cc(Br)ccc1OCc1ccc(F)cc1	99.6*	2.0	3.1	-3.0	/
Cc1ccn2c(=O)nc(SCC(=O)NCCc3ccccc3)nc2c1	/	/	-13.0	-3.5	/
O=C1c2ccc(Cl)cc2S(=O)(=O)c2cccc(C(=O)N3CCC(Cc4ccccc4)CC3)c21	/	/	/	0.0	/
O=C(NCCCN1CCOCC1)c1ccc2c(c1)N(Cc1c(F)cccc1Cl)C(=O)CS2	/	/	5.9	0.2	-16.1
NS(=O)(=O)c1ccc(N/N=C/c2cn(-c3ccccc3)nc2-c2cccs2)cc1	-2.0	0.7	5.9	1.5	-3.5
Cc1ccc(OCC(=O)N(c2ccccn2)C2CCCCC2)c(C)c1	87.0*	-0.3	-4.8	0.4	1.3
O=C(Nc1cccc(S(=O)(=O)N2CCCC2)c1)c1ccco1	/	/	/	-0.3	/
COc1cccc(NC(=S)N2CCCN(Cc3ccc(F)cc3)C2)c1	87.3*	-2.7	33.4	6.8	5.1
COc1ccc(S(=O)(=O)Nc2ccc3c(c2)C(=O)N([C@H](C)CO)C[C@H](C)[C@@H](CN(C)S(=O)(=O)c2ccc(OC)cc2)O3)cc1	/	/	/	0.8	/
C/C(=N\Nc1ccc(Cl)c(Cl)c1)c1ccc(-n2ccnc2)cc1	57.6*	/	18.3	24.9	15.7
O=C(CSc1nc2c(c(=O)n1-c1ccccc1)SCC2)N1CCOCC1	-0.7	0.1	2.4	-1.2	-8.2
COc1ccc(-c2nn(-c3ccccc3)cc2/C=N/NS(=O)(=O)c2ccccc2)cc1	9.4	-3.4	6.2	2.5	/
Cc1ccc(C)c(OCCCCn2ccnc2)c1	98.5*	0.1	71.4*	0.8	1.1
CCOc1ccc(C2C([N+](=O)[O-])=C(C)N(C)C(=O)N2C)cc1OC (configuration not stated)	56.1*	-0.3	18.1	-2.0	0.2
CCOCCCNC(=S)NCCNc1nc2c(C)cccc2cc1C#N	4.1	-2.4	55.4*	1.6	-0.6
CCOC(=O)C1CCN(Cc2cnc(Oc3ccc(OC)cc3)s2)CC1	93.2*	0.9	-9.3	-1.3	/
COc1ccc(Nc2cc(C)nc3c(C)cccc23)cc1OC	/	/	6.7	1.2	-2.5
CN(C)c1ccc(CC(=O)N2CCCCC2c2cc(C(=O)Nc3cccc(C#N)c3)no2)cc1 (configuration not stated)	/	/	/	0.7	/
O=C(NNc1nc2cc3c(cc2s1)OCCO3)c1ccc(F)cc1	-6.1	0.1	-4.5	0.7	8.4
O=C(COc1cccc(Cl)c1)Nc1ccc2c(c1)CCC2	56.0*	0.2	5.4	6.8	-0.7
O=C(Nc1ccc(F)cc1)NC1CCCc2ccccc21 (configuration not stated)	/	/	15.8	-0.4	-10.8
CC(C)(C)c1cc(C(=O)Nc2cccnc2)cc(C(=O)Nc2cccnc2)c1	/	/	-4.7	-0.3	/
C/C(=N/Nc1ccnc2cc(Cl)ccc12)c1ccc(O)cc1	/	/	32.2	11.7	/
SMILES	Lmaj promast	DTT redox prof	T cruzi repl	MPTP inh	Hep lipid drop
CCOC(=O)/C(=C\c1ccc(C)cc1)NC(=O)c1ccccc1	2.4	0.2	4.1	1.5	-6.4
COc1ccc(N2CCN(C(=O)c3cc(N4C(=O)C5C6CCC(C6)C5C4=O)ccc3Cl)CC2)cc1 (configuration not stated)	85.7*	-0.1	2.3	0.4	1.7
O=C(C1CC1)N(Cc1ccco1)c1nc(-c2ccccc2)cs1	57.8*	1.1	4.7	1.7	-1.3
O=C1C(Nc2ccccc2)=C(N2CCCCC2)C(=O)c2ccccc21	97.1*	-0.3	48.0	1.7	/
Cn1c(=O)oc2cc(S(=O)(=O)N3CCN(c4ccc(F)cc4)CC3)ccc21	60.4*	1.9	-12.8	-0.1	31.6
CCc1nnc(N/N=C/c2ccc(N3CCC(C)CC3)c([N+](=O)[O-])c2)n1N	72.9*	0.3	21.4	-0.7	7.5
